In paper PMC6069912 (ESMO Open, 2018):
*1 amine or outer side, *2 acyl side, *3 side chain or, on linkers, in order; H or OH if unused. Where a SMILES comes first, the peptide text is derived from it. Side-chain parts run from the residue outwards. [ ]: non-standard residue; d: D form. The star is where a group is joined. Ethylenediamine = C(CN[*:2])N[*:1]; Hyp = O=C(O)[C@@H]1C[C@@H](O)CN1; Phg = N[C@H](C(=O)O)c1ccccc1; CO = O=C([*:1])[*:2]; Bn = c1ccc(C*)cc1

Legend:
Format in all cases: in vivo, human
[1] = system: patients with BRAF-WT and NRAS-WT metastatic melanoma; assay: Phase I safety: adverse events
Method in brief: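 Open-label intrapatient escalation of the test compound SC at 300, 600, 900 and 1200 µg tid over an 8-week dose-escalation phase. At each visit, monitoring covered laboratory tests, ECG, vital signs, physical examination and gall bladder ultrasound, with AEs recorded in the eCRF. AEs of any relationship were tabulated by preferred term and by the dose level at which they started. Safety set: ≥1 dose plus ≥1 post-baseline safety assessment.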

[2] = system: BRAF-WT and NRAS-WT metastatic melanoma; assay: Antitumour activity: tumour response by RECIST 1.0; conditions: n=10, two patients, 95% CI 2.5 to 55.6; by CT or MRI and 18-FDG-PET
Method in brief: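 Patients with measurable RECIST 1.0 disease and ≥1 lesion suitable for 18-FDG-PET SUV measurement received the test compound SC at 300, 600, 900 and 1200 µg tid by intrapatient escalation for ≤8 weeks, optionally followed by 80 mg long-acting IM every 28 days. Investigators assessed response by RECIST 1.0 on CT/MRI on days 57, 113 and 169 and at end of treatment, and by adapted EORTC criteria on 18-FDG-PET on days 29 and 57. Efficacy set: ≥1 dose; 95% CI.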

[3] = Pharmacokinetics of pasireotide SC in patients, non-compartmental analysis
Method in brief: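 Patients received the test compound SC at 300–1200 µg tid during the dose-escalation phase. […] was sampled on days 1 and 8 of each of the four dose-escalation cycles and monthly during follow-up. Non-compartmental analysis gave Cmax and Cmin on days 1 and 8 of each cycle, and AUC0–2h at steady state.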

[4] = system: IGF-1, IGF-2, IGFBP2, IGFBP3, S100B, MIA; assay: Serum secretion and melanoma response biomarkers over time; conditions: patients
Method in brief: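 Serum S100B, MIA, IGF-1, IGF-2, IGFBP2 and IGFBP3 were followed over time in patients receiving the test compound SC tid (300–1200 µg escalation, optionally followed by 80 mg long-acting IM every 28 days). Results were summarised descriptively.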

[5] = system: Ki-67; assay: Ki-67 staining of tumour samples before and during pasireotide; conditions: assessed before and during treatment in four patients
[6] = system: patient with BRAF-WT and NRAS-WT stage IVc cutaneous melanoma; assay: Individual patient response summary: ascites and weight; conditions: patient number 4, after readministration of pasireotide
[7] = dose-escalation phase, AEs started at 300 µg tid SC, safety set n=10
[8] = dose-escalation phase, AEs started at 600 µg tid SC, safety set n=10
[9] = dose-escalation phase, AEs started at 900 µg tid SC, safety set n=10
[10] = dose-escalation phase, AEs started at 1200 µg tid SC, safety set n=10
[11] = dose-escalation phase, all patients (all dose levels), safety set n=10
[12] = overall (dose-escalation phase+follow-up phase), all patients, safety set n=10

Q: For `NCCCC[C@@H]1NC(=O)[C@@H](Cc2c[nH]c3ccccc23)NC(=O)[C@H](c2ccccc2)NC(=O)[C@@H]2C[C@@H](OC(=O)NCCN)CN2C(=O)[C@H](Cc2ccccc2)NC(=O)[C@H](Cc2ccc(OCc3ccccc3)cc2)NC1=O` [pasireotide] (cyclo([Hyp]([CO-Ethylenediamine])[Phg][dW]KY(Bn)F)), which “Tolerability in patients with BRAF-WT and NRAS-WT melanoma” value ([1]; authors' overall conclusion) is on record?
A: The value was “safe and well tolerated”.

Q: And the “Chills, AE regardless of study drug relationship” value (shortened to “Chills, AE regardless”) [1, 7]?
A: Its value is 0 n (%).

Q: What about the “Diarrhoea, AE regardless of study drug relationship” value (“Diarrhoea, AE regardless” for short) [1, 7] of the same compound?
A: The value was 4 (40) n (%).

Q: What about the “Fatigue, AE regardless of study drug relationship” value (shortened to “Fatigue, AE regardless”) [1, 7] of the same compound?
A: The value was 2 (20) n (%).

Q: What about the “Hyperglycaemia, AE regardless of study drug relationship” value (from here on “Hyperglycaemia, AE regardless”) [1, 7] of the same compound?
A: The value was 2 (20) n (%).

Q: What about the “Hypophosphatemia, AE regardless of study drug relationship” value (“Hypophosphatemia, AE regardless” below) [1, 7] of the same compound?
A: The value was 1 (10) n (%).

Q: What about the “Nausea, AE regardless of study drug relationship” value (“Nausea, AE regardless” for short) [1, 7] of the same compound?
A: Its value is 3 (30) n (%).

Q: And the “Tumour pain, AE regardless of study drug relationship” value (“Tumour pain, AE regardless” below) [1, 7]?
A: Its value is 2 (20) n (%).

Q: And the “Chills, AE regardless” value [1, 8]?
A: The value was 1 (10) n (%).

Q: What about the “Diarrhoea, AE regardless” value [1, 8] of the same compound?
A: Its value is 1 (10) n (%).

Q: What about the “Fatigue, AE regardless” value [1, 8] of the same compound?
A: Its value is 0 n (%).

Q: What about the “Hyperglycaemia, AE regardless” value [1, 8] of the same compound?
A: The value was 0 n (%).

Q: And the “Hypophosphatemia, AE regardless” value [1, 8]?
A: Its value is 1 (10) n (%).

Q: And the “Nausea, AE regardless” value [1, 8]?
A: Its value is 2 (20) n (%).

Q: And the “Tumour pain, AE regardless” value [1, 8]?
A: Its value is 0 n (%).

Q: And the “Chills, AE regardless” value [1, 9]?
A: Its value is 1 (10) n (%).

Q: What about the “Diarrhoea, AE regardless” value [1, 9] of the same compound?
A: Its value is 0 n (%).

Q: What about the “Fatigue, AE regardless” value [1, 9] of the same compound?
A: The value was 0 n (%).

Q: What about the “Hyperglycaemia, AE regardless” value [1, 9] of the same compound?
A: Its value is 0 n (%).

Q: And the “Hypophosphatemia, AE regardless” value [1, 9]?
A: Its value is 1 (10) n (%).

Q: And the “Nausea, AE regardless” value [1, 9]?
A: Its value is 1 (10) n (%).

Q: And the “Tumour pain, AE regardless” value [1, 9]?
A: Its value is 0 n (%).

Q: And the “Chills, AE regardless” value [1, 10]?
A: Its value is 0 n (%).

Q: What about the “Diarrhoea, AE regardless” value [1, 10] of the same compound?
A: Its value is 0 n (%).

Q: What about the “Fatigue, AE regardless” value [1, 10] of the same compound?
A: The value was 0 n (%).

Q: What about the “Hyperglycaemia, AE regardless” value [1, 10] of the same compound?
A: Its value is 0 n (%).

Q: What about the “Hypophosphatemia, AE regardless” value [1, 10] of the same compound?
A: Its value is 0 n (%).

Q: And the “Nausea, AE regardless” value [1, 10]?
A: The value was 0 n (%).

Q: And the “Tumour pain, AE regardless” value [1, 10]?
A: Its value is 0 n (%).

Q: And the “Chills, AE regardless” value [1, 11]?
A: Its value is 2 (20) n (%).

Q: And the “Diarrhoea, AE regardless” value [1, 11]?
A: The value was 5 (50) n (%).

Q: And the “Fatigue, AE regardless” value [1, 11]?
A: Its value is 2 (20) n (%).

Q: And the “Hyperglycaemia, AE regardless” value [1, 11]?
A: Its value is 2 (20) n (%).

Q: And the “Hypophosphatemia, AE regardless” value [1, 11]?
A: The value was 2 (20) n (%).

Q: And the “Nausea, AE regardless” value [1, 11]?
A: Its value is 5 (50) n (%).

Q: What about the “Tumour pain, AE regardless” value [1, 11] of the same compound?
A: Its value is 2 (20) n (%).

Q: And the “Incidence of chills (most commonly reported AEs)” value ([1]; dose-escalation phase, n=10)?
A: The value was 20%.

Q: And the “Incidence of diarrhoea (most commonly reported AEs)” value ([1]; dose-escalation phase, n=10)?
A: The value was 50%.

Q: And the “Incidence of fatigue (most commonly reported AEs)” value ([1]; dose-escalation phase, n=10)?
A: Its value is 20%.

Q: What about the “Incidence of hyperglycaemia (most commonly reported AEs)” value ([1]; dose-escalation phase, n=10) of the same compound?
A: Its value is 20%.

Q: And the “Incidence of hypophosphatemia (most commonly reported AEs)” value ([1]; dose-escalation phase, n=10)?
A: The value was 20%.

Q: And the “Incidence of nausea (most commonly reported AEs)” value ([1]; dose-escalation phase, n=10)?
A: Its value is 50%.

Q: What about the “Incidence of tumour pain (most commonly reported AEs)” value ([1]; dose-escalation phase, n=10) of the same compound?
A: The value was 20%.

Q: What about the “Study drug-related AE: diarrhoea” value ([1]; dose-escalation phase, n=10) of the same compound?
A: Its value is 50%.

Q: And the “Study drug-related AE: fatigue” value ([1]; dose-escalation phase, n=10)?
A: Its value is 20%.

Q: What about the “Study drug-related AE: hyperglycaemia” value ([1]; dose-escalation phase, n=10) of the same compound?
A: The value was 20%.

Q: What about the “Study drug-related AE: nausea” value ([1]; dose-escalation phase, n=10) of the same compound?
A: The value was 50%.

Q: What about the “Chills, AE regardless” value [1, 12] of the same compound?
A: Its value is 2 (20) n (%).

Q: And the “Diarrhoea, AE regardless” value [1, 12]?
A: The value was 5 (50) n (%).

Q: And the “Fatigue, AE regardless” value [1, 12]?
A: Its value is 3 (30) n (%).

Q: What about the “Hyperglycaemia, AE regardless” value [1, 12] of the same compound?
A: Its value is 3 (30) n (%).

Q: What about the “Hypophosphatemia, AE regardless” value [1, 12] of the same compound?
A: The value was 3 (30) n (%).

Q: And the “Nausea, AE regardless” value [1, 12]?
A: The value was 5 (50) n (%).

Q: And the “Tumour pain, AE regardless” value [1, 12]?
A: The value was 2 (20) n (%).

Q: And the “Weight decreased, AE regardless of study drug relationship” value [1, 12]?
A: Its value is 2 (20) n (%).

Q: What about the “Incidence of chills (most commonly reported AEs)” value ([1]; overall safety, n=10) of the same compound?
A: The value was 20%.

Q: What about the “Incidence of decreased weight (most commonly reported AEs)” value ([1]; overall safety, n=10) of the same compound?
A: The value was 20%.

Q: And the “Incidence of diarrhoea (most commonly reported AEs)” value ([1]; overall safety, n=10)?
A: The value was 50%.

Q: And the “Incidence of fatigue (most commonly reported AEs)” value ([1]; overall safety, n=10)?
A: Its value is 30%.

Q: What about the “Incidence of hyperglycaemia (most commonly reported AEs)” value ([1]; overall safety, n=10) of the same compound?
A: The value was 30%.

Q: And the “Incidence of hypophosphatemia (most commonly reported AEs)” value ([1]; overall safety, n=10)?
A: Its value is 30%.

Q: What about the “Incidence of nausea (most commonly reported AEs)” value ([1]; overall safety, n=10) of the same compound?
A: Its value is 50%.

Q: What about the “Incidence of tumour pain (most commonly reported AEs)” value ([1]; overall safety, n=10) of the same compound?
A: The value was 20%.

Q: And the “Study drug-related AE: diarrhoea” value ([1]; overall safety, n=10)?
A: Its value is 50%.

Q: What about the “Study drug-related AE: fatigue” value ([1]; overall safety, n=10) of the same compound?
A: The value was 20%.

Q: What about the “Study drug-related AE: hyperglycaemia” value ([1]; overall safety, n=10) of the same compound?
A: Its value is 30%.

Q: And the “Study drug-related AE: hypophosphatemia” value ([1]; overall safety, n=10)?
A: Its value is 20%.

Q: What about the “Study drug-related AE: nausea” value ([1]; overall safety, n=10) of the same compound?
A: The value was 50%.

Q: And the “Study drug-related AE: weight decrease” value ([1]; overall safety, n=10)?
A: The value was 20%.

Q: And the “Study drug-related AEs, patients with any” value ([1]; overall safety, n=10)?
A: The value was 80%.

Q: And the “Grade 3 or 4 drug-related AEs” value ([1]; overall safety, diarrhoea and nausea in one patient, hypophosphatemia in one patient, n=10)?
A: Its value is 20%.

Q: What about the “Best overall DCR (stable disease or better)” value [2] of the same compound?
A: Its value is 20%.

Q: And the “Accumulation ratio of AUC0–2h” value ([3]; 300 µg three times a day SC, patients)?
A: The value was 147%.

Q: What about the “AUC0–2h, Cmax and Cmin versus dose” value ([3]; mean plasma concentration versus time profiles on day 8, 300-1200 µg tid SC) of the same compound?
A: Its value is “increased with the increasing dose”.

Q: And the “Serum level of IGF-1 during treatment” value ([4]; over time)?
A: Its value is “decrease”.

Q: And the “Serum level of IGF-2 during treatment” value ([4]; over time)?
A: The value was “decrease”.

Q: And the “Serum level of MIA during treatment” value ([4]; over time)?
A: Its value is “decrease”.

Q: And the “Serum level of S100B during treatment” value ([4]; over time)?
A: Its value is “decrease”.

Q: And the “IGFBP2 serum levels with time” value ([4]; serum)?
A: Its value is “increase”.

Q: What about the “IGFBP3 levels with time” value ([4]; serum) of the same compound?
A: Its value is “decrease”.

Q: What about the “Tumour samples with decreases in Ki-67 staining following treatment” value [5] of the same compound?
A: The value was “Three of the four”.

Q: What about the Improvement in ascites [6] of the same compound?
A: Its Improvement in ascites is “from grade 2 to grade 1”.

Q: And the Reduction in weight ([6]; ascites)?
A: The Reduction in weight was “from 85 kg to 63 kg”.
